Screening data from PubChem.
AI-2 QS modul: modulates the Vibrio harveyi AI-2 quorum sensing system. 0.4% of 300,000 active. AID 2094. activity change, % at 7.5 µM. Vibrio harveyi JMH597 AI-2 luminescence/OD600 ratio, 9 h; active compounds read low; strain lacks LuxN and CqsS sensors; 0 = neutral-control median; in the data active = activity change below about -75%, passing the limit was not always enough; inconclusive = no clear call, values can overlap the other calls;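 note: luminescence divided by OD600 gain over 9 h not by final OD600 alone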
UBC13 inh: blocks human UBC13 polyubiquitin chain formation. 0.47% of 330,000 active. TR-FRET. inhibition, % at 20 µM; in the data active = inhibition above about 45%, passing the limit was not always enough; inconclusive = no clear call, values can overlap the other calls
Target sequence (P61088 whole entry, looked up): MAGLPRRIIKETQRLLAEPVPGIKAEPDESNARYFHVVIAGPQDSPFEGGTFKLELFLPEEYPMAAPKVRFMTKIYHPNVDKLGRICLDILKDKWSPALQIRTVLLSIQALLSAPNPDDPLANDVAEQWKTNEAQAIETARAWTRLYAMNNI
T cruzi inh: T. cruzi replication inhibition; inhibition, % (test concentration not listed); 1.4% of 300,000 active; T. cruzi beta-gal in NIH3T3, luminescence, 90 h; AID 1885;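 active = mean inhibition across valid replicates above about 55%, limit read from the data; inconclusive = mean below that limit but half or more replicates reach it; inactive = mean below it, under half of replicates reach it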;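 note: signal also drops with host cell toxicity which is not excluded here; 0% = plate median of DMSO wells and 100% = zero luminescence signal; higher percent means less beta-gal luminescence so fewer parasites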
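Material: NIH/3T3 host cells with β-galactosidase reporter T. cruzi; Input: 5,000 host fibroblasts per well; Medium: DMEM, 2% fetal bovine serum; Compound: 50 nL DMSO compound solution per well; Schedule: 3 h host attachment, then at least 90 h co-culture; Detection: luminescent β-galactosidase signal after 60 min lysis.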
PP1 inh: PP1-alpha (human) inhibition in PP5 counter-screen | inhibition, % at 6.7 µM | purified PP1alpha, OMFP fluorescence | P62136 | 0.9% of 320,000 active | AID 2235;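 active = inhibition above the mean inhibition of all tested compounds plus 3 SD, computed separately for each screening campaign, cut at about 15% in these data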
Target sequence (P62136 whole entry, looked up): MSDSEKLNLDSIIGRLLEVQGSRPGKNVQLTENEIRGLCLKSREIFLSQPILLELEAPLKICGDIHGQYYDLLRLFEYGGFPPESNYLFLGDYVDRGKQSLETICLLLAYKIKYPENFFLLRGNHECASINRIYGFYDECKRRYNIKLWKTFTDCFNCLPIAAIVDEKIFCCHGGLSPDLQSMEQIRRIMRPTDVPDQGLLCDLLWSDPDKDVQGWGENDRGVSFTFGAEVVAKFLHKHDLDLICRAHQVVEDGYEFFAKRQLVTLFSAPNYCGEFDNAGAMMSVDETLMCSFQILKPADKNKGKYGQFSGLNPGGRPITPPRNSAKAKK
p-CIP stab down: compounds decreasing mouse p/CIP protein stability. 0.01% of 290,000 active. F442A p/CIP-EGFP cells, EGFP fluorescence, 16 h. AID 1984. decrease of EGFP signal, % at 10 µM. Q05BA5;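 active = EGFP signal decrease of at least 30% at 10 µM or well 3 SD below plate mean, unless failing retest; inactive = the rest, including hits failing retest or dose response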
* hit, by the source's call; ? = inconclusive; / = no result shown. Most compounds without a hit are left out; they make up all but 2.8% or so of the library.

SMILES | AI-2 QS modul | UBC13 inh | T cruzi inh | PP1 inh | p-CIP stab down
O=C1CC(SC(=Nc2ccccc2)Nc2ccccc2)C(=O)N1c1ccc(Cl)c(Cl)c1 (stereo unspecified) | 14 | 0 | 55* | 4 | 4
COc1cc(/C=N/NC(=O)c2cncc(Br)c2)cc([N+](=O)[O-])c1O | -202* | -73 | -5 | 17* | -18
O=C(Nc1ccc(Cl)c(Cl)c1)O/N=C/c1ccncc1 | -88* | -8 | -2 | -2 | -2
O=[N+]([O-])c1ccc(/C=N/Nc2nc(N3CCCC3)nc(N3CCCC3)n2)o1 | 35 | -17 | 64* | 2 | -10
COc1ccc(CN2CCN(C(=O)C3CCC(CNS(=O)(=O)c4ccc(C)cc4)CC3)CC2)c(OC)c1OC (stereo unspecified) | 20 | 5 | 57* | -3 | -1
O=C(COC(=O)C1=NNC(=O)CC1)NCCc1ccccc1 | 8 | -1 | -6 | -6 | /
Cc1[nH]c2ccc(F)cc2c1CCN(Cc1cccnc1)C(=S)NC(C)(C)C | 8 | 8 | 65* | -1 | 0
O=c1c2ccccc2oc2cc(-c3ccc(CN4CCOCC4)cc3)ccc12 | / | 25 | / | 2 | /
COc1ccccc1-c1coc2cc(OC(=O)N3CCOCC3)ccc2c1=O | 13 | 0 | -1 | 0 | -6
Cc1ccc(N2C(=O)Nc3ccccc3S2(=O)=O)cc1Cl | -1 | 6 | 2 | 2 | -4
COc1cc(CN2CCCC(CO)(Cc3cccc(Cl)c3)C2)cc2c1OCO2 (stereo unspecified) | -9 | 2 | 55* | -4 | -5
CC(C)c1ccc2c(c1)C1(NN=C(c3ccccc3)S1)C(=O)N2 (stereo unspecified) | -91* | -81 | 66* | 16* | -6
CCOC(=O)c1c(NC(=O)CSc2nnnn2-c2ccccc2)sc2c1CC(C)(C)NC2(C)C | -5 | 13 | 73* | -4 | 1
Cc1cc(F)ccc1S(=O)(=O)Nc1ccccc1C(=O)NCc1cccnc1 | 52 | -7 | 13 | -2 | -6
O=C(N/N=C/c1ccco1)C1CC1c1ccccc1 (stereo unspecified) | -86* | 0 | -4 | -5 | -5
COc1ccc(S(=O)(=O)N2CCOCC2)cc1NC(=O)c1cc(C)oc1C | / | 5 | / | -4 | /
O=C(Nc1ccc(S(=O)(=O)N2CCc3ccccc32)cc1)c1ccc2c(c1)OCO2 | 18 | 9 | 57* | -2 | 0
CCCCCCCCn1c2c(c(=N)c3ccccc31)CCC2 | 15 | 29 | 60* | / | -13
Nn1c(COc2cccc(Br)c2)nnc1SCC(=O)NCC1CCCO1 (stereo unspecified) | / | 12 | / | 3 | /
O=C(CCn1ccnc1)Nc1ccc2ccccc2c1 | 12 | -1 | 75* | -1 | -4
O=C(Nc1cccc(NC(=O)c2ccccc2Cl)c1)c1ccco1 | 19 | -12 | 10 | 0 | -14
CCCC(=O)N(CCN1CCOCC1)c1nc2c(C)ccc(C)c2s1 | 9 | 40 | 12 | -2 | 0
C=CC[C@@H](CC(=O)N(CCO)Cc1ccccc1)C(=O)NC[C@H](OC(=O)[C@@H](CC=C)Cc1ccc(F)cc1)c1ccccc1 | / | 9 | / | / | /
O=C(CNC(=O)c1cccs1)N/N=C/c1ccccc1[N+](=O)[O-] | 9 | 3 | 2 | 0 | -14
C/C(CC(=O)Nc1ccccn1)=N\NC(=O)c1ccc([N+](=O)[O-])cc1Cl | 34 | -4 | -4 | -2 | 8
SMILES | AI-2 QS modul | UBC13 inh | T cruzi inh | PP1 inh | p-CIP stab down
C/C(=N\NC(=O)c1ccc(Cl)cc1)c1ccccn1 | -33 | 1 | 61* | -2 | -1
Cc1ccc(C)c(S(=O)(=O)N2CCCC2CNC(=O)C(=O)NCCN2CCOCC2)c1 (stereo unspecified) | 15 | 0 | -12 | -4 | /
O=C(CC(C(=O)N1CCc2ccccc21)n1ccnc1)N1CCc2ccccc2C1 (stereo unspecified) | 6 | 5 | 72* | -1 | -3
O=C(CNC1CCN(Cc2ccccc2)CC1)Nc1ccc(S(=O)(=O)N2CCCCC2)cc1 | 1 | 1 | 55* | -5 | -9
COc1ccc(NC(=O)c2c(OC)cccc2OC)c(OC)c1 | 10 | -11 | 59* | -6 | 0
Cc1c(C(=O)N2CCC(Cc3ccccc3)CC2)sc2ncnc(N3CCC(C)CC3)c12 | 16 | -4 | 72* | 1 | 7
CC(=O)NCc1ccc(C(=O)CCl)cc1 | 42 | 1 | 61* | -1 | 10
CC(C1CC2CCC1C2)n1c(COc2ccccc2F)nnc1SCC(N)=O (stereo unspecified) | 5 | 5 | 12 | 1 | 0
O=C(Nc1nnc(-c2ccc3c(c2)CCCC3)o1)c1c(F)cccc1F | 13 | -11 | -3 | 7 | -2
O=C(Nc1cc2c3c(c1)CC(=O)N3CCC2)C1CC1 | 10 | -4 | -7 | 2 | /
CC(Oc1ccc(Cl)cc1Cl)c1nc(-c2ccc(NC(=O)c3cccnc3)cc2)no1 (stereo unspecified) | 13 | 8 | 41 | 0 | -10
O=C(/C=C/c1ccccc1)NC(=S)NNC(=O)c1cccnc1 | -111* | -8 | -8 | 11 | -8
CCN1CCN(c2ccc(S(=O)(=O)N3CCCCC3)cc2NC(=O)c2ccccc2)CC1 | 15 | 0 | 31 | 0 | /
CCOc1cc(/C=C/C(=O)c2ccc(OC)c(CN3CCOCC3)c2)cc(Br)c1O | 6 | -97 | 11 | -2 | -50
COc1ccc(-n2c(-c3ccc(Br)cc3)c[n+]3c2CCc2ccccc2-3)cc1 | 16 | 8 | 60* | 1 | 26
NC(=S)Nc1cccc2cc3ccccc3cc12 | -80* | -33 | -15 | 6 | -51
CC(=O)c1ccc(N(CC(=O)NC2CCCCC2)C(=O)CNC(=O)c2ccco2)cc1 | 14 | 0 | -6 | -2 | 3
COc1ccccc1CN1CC(C(=O)NCCc2ccc(C)o2)CCC1=O (stereo unspecified) | 10 | 11 | -7 | -5 | 0
c1csc(-c2csc3nc(CN4CCOCC4)nc(NCc4ccc5c(c4)OCO5)c23)c1 | 3 | 27 | 57* | 4 | -8
COc1ccc(-c2nn(-c3ccccc3)cc2/C=N/O)cc1OC | 11 | 12 | 35 | 1 | -28
c1ccc(-c2nc(N3CCN(c4ccccc4)CC3)nc(-n3ccnc3)n2)cc1 | 16 | 2 | 60* | 5 | -10
CSc1nc(N)nc(SCC(=O)C23CC4CC(CC(C4)C2)C3)c1C#N | 39 | 23 | 65* | 5 | -6
CCOc1ccc(OCCOCCN2CCc3ccccc3C2)cc1 | 47 | 8 | 77* | 0 | -11
CCN1CCN(c2nc(-c3ccncc3)nc3ccccc23)CC1 | 16 | -5 | 69* | -3 | 1
Cc1nn(C)c(Cl)c1C(=O)NC(C(=O)O)c1ccccc1 (stereo unspecified) | 18 | -4 | -11 | -3 | -8
Cc1ccc(NS(=O)(=O)c2ccc(Cl)c(C(=O)Nc3ccccc3-c3nc4ccccc4[nH]3)c2)cc1C | 21 | 0 | 68* | 3 | 14
CC1(C)N=C(N)N=C(N)N1c1ccc(Oc2ccc(Cl)cc2)c(Cl)c1 | 20 | 36 | 55* | 0 | -12
O=S(=O)(Nc1ccc(Nc2ccccc2)cc1)c1ccc(F)cc1 | -95* | -6 | 13 | 0 | /
